Measurements pooled from the literature.
Lines come from different studies, so protocols differ.
Target: Ephrin type-A receptor 2 (EPHA2, Homo sapiens, UniProt P29317)

SMILES | observed | method | concentration | remaining binding [%]
O=C(NCCCN1CCOCC1)c1ccc(Nc2ncc(Cl)c(-c3ccc(Cl)s3)n2)cc1 | binding | competition with immobilised ligand | 1 µM | 100
CS(=O)(=O)c1cc(C2(NC(=O)c3cncc4c3cnn4-c3ccc(F)cc3)CC2)ccn1 | cell-free assay | competition with immobilised ligand | 1 µM | 100
CNC(=O)[C@@H]1CC[C@@H](n2c(-c3ccc4cnccc4c3)nc3ccc(C(=O)NCc4cccc(C(N)=O)c4)cc32)C1 | binding | competition with immobilised ligand | 1 µM | 98
O=C(c1ccc(Nc2nccc(-c3cc4ccccc4s3)n2)cc1)N1CCC(N2CCCC2)CC1 | binding | competition with immobilised ligand | 1 µM | 65
CN(C)c1nccc(-c2cnn3ncccc23)n1 | binding | – | 1 µM | 85
Nc1ncc2c(n1)-c1c([nH]c3ccc(C#CC4CC4)cc13)CCCC2 | binding | competition with immobilised ligand | 1 µM | 100
O=C(NCC1CCOCC1)c1n[nH]cc1NC(=O)c1c(F)cccc1F | binding | competition with immobilised ligand | 1 µM | 100
CC(C)(C)c1ccc(-c2nc(CBr)nn2-c2cccc(O)c2)cc1 | cell-free assay | competition with immobilised ligand | 10 µM | 89
C[C@@H]1CN(c2ccc3ncc(-c4ccc5[nH]nc(C6CC6)c5c4)n3n2)C[C@H](C)O1 | binding | competition with immobilised ligand | 50 nM | 86
C[C@H](c1ccc(F)cc1)N(Cc1cccc(C(=O)O)c1)C(=O)c1cnc2ccccc2c1 | cell-free assay | competition with immobilised ligand | 1 µM | 100
N#Cc1ccccc1CSc1nnc2c(n1)[nH]c1ccccc12 | binding | competition with immobilised ligand | 10 µM | 87
Cc1cc(C)c(-n2ccn3nc(-c4cccnc4)cc23)cc1NC(=O)c1cc(C#N)cc(S(F)(F)(F)(F)F)c1 | cell-free assay | competition with immobilised ligand | 0.1 µM | 79.6
O=C(c1ccc(Nc2ncc(Cl)c(-c3ccc(Cl)s3)n2)cc1)N1CCC(N2CCCC2)CC1 | binding | competition with immobilised ligand | 1 µM | 100
CN(CCCC(F)(F)F)c1nccc(-c2cnn3ncccc23)n1 | binding | – | 1 µM | 82
COc1cnc(Nc2cccc(S(N)(=O)=O)c2)nc1N1CCN(c2ccccc2)CC1 | binding | competition with immobilised ligand | 1 µM | 100
N[C@@H]1CCN(c2nccc(-c3cnn4ncccc34)n2)C1 | binding | – | 1 µM | 100
CCC(=N\O)/C(C)=C/c1ccc(F)cc1 | cell-free assay | competition with immobilised ligand | 1 µM | 84
CCN1CCN(Cc2ccc(C(=O)Nc3ccc(C)c(Oc4ccc5c(c4)CC(=O)N5)c3)cc2C(F)(F)F)CC1 | binding | competition with immobilised ligand | 1 µM | 73
CN(C)c1ncc(F)c(-c2cnn3ncccc23)n1 | binding | – | 1 µM | 80
O=C(NCc1ncc(C(F)(F)F)cc1Cl)c1ccc2c(c1)C1(CCS(=O)(=O)CC1)[C@@H](C1CC1)N2S(=O)(=O)c1ccc(F)cc1 | cell-free assay | competition with immobilised ligand | 1 µM | 84
CC1CCCN1c1nccc(-c2cnn3ncccc23)n1 (centres unmarked) | binding | – | 1 µM | 99
C=CC(=O)N1CCC(C(=O)NCC(=O)N2CCN(c3nc(-c4cnc(N)nc4C(F)F)nc(N4CCOCC4)n3)CC2)CC1 | binding | competition with immobilised ligand | 1 µM | 95
NS(=O)(=O)c1cc(NC(=O)Cc2ccccc2)ccc1Oc1cccc(Cl)c1 | cell-free assay | competition with immobilised ligand | 1 µM | 91
C[C@H]1CCN(c2nccc(-c3cnn4ncccc34)n2)C1 | binding | – | 1 µM | 100
Cc1noc([C@H]2C[C@@H](c3ccc(C(F)(F)F)cc3)CN(C(=O)N3CCS(=O)(=O)C3)C2)n1 | cell-free assay | competition with immobilised ligand | 1 µM | 100
c1cnn2ncc(-c3ccnc(N4CCC45COC5)n3)c2c1 | binding | – | 1 µM | 94
